Assays:
C6 = test: Induction of pregnenolone biosynthesis in rat C6 cells assessed as increase in pregnenolone level at 40 uM after 2 hrs by ELISA relative to control; assay type: functional
Outline: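 Rat C6 glioma cells grown in DMEM with 10% FBS, 2 mM L-glutamine, penicillin/streptomycin, seeded ~10 000 cells/well. Exposed to compound at 40 µM for 2 h at 37 °C, with DMSO/ethanol ≤0.5% (v/v) kept constant. Pregnenolone secreted into the medium measured by competitive ELISA; mean ± SEM of at least three determinations.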

Translocator protein = Translocator protein (Rattus norvegicus, UniProt P16257); test: Displacement of [3H]PK11195 from translocator protein in rat kidney mitochondrial membrane; assay type: cell membranes
Rattus norvegicus [1] = test: Anxiolytic activity in Sprague-Dawley rat assessed as reduction of total number of open arm entries at 50 mg/kg, ip after 5 mins by plus-maze test; assay type: functional; settings: route intraperitoneal
Outline: (§1)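 Male Sprague-Dawley rats (180-200 g), group-housed 6/cage at 24 ± 1 °C, 12 h light/dark, free food and water except during testing. Dosed ip. Elevated four-arm maze (two open, two enclosed arms); entries into and time in open arms, and total arm entries, scored over a 5 min session versus vehicle-treated controls.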

Rattus norvegicus [2] = test: Anxiolytic activity in Sprague-Dawley rat assessed as increase in total number of open arm entries at 30 mg/kg, ip by plus-maze test; assay type: functional; settings: route intraperitoneal; outline: as §1

Translocator protein, sequence (P16257 whole entry, looked up): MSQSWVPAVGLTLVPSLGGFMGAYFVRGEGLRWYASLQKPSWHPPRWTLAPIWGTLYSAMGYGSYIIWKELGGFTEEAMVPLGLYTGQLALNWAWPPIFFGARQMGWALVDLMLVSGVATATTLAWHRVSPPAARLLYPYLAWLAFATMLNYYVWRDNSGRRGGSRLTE

Compound `CCCN(CCC)C(=O)C(=O)c1c(-c2ccc(Cl)cc2)[nH]c2ccccc12` has an Activity (C6) of 40%.

In the case of `CCCCCCN(CCCCCC)C(=O)C(=O)c1c(-c2ccccc2)[nH]c2ccccc12`, the Activity (C6) is reported as 30%.

`CCCCN(CCCC)C(=O)C(=O)c1c(-c2ccccc2)[nH]c2ccccc12` showed an Activity (C6) of 23%.

`CCN(Cc1ccccc1)C(=O)C(=O)c1c(-c2ccc(Cl)cc2)[nH]c2ccccc12` was tested, and the Ki (Translocator protein) was 1.3 nM and the Activity (C6) was 136%.

`CCCCCCN(CCCCCC)C(=O)C(=O)c1c(-c2ccccc2)[nH]c2c(C)cccc12` gave a Ki (Translocator protein) of 1.9 nM and an Activity (C6) of 63%.

Compound `CCN(Cc1ccccc1)C(=O)C(=O)c1c(-c2ccccc2)[nH]c2ccccc12` has a Ki (Translocator protein) of 11 nM and an Activity (C6) of 20%.

Compound `CCCCN(C)C(=O)C(=O)c1c(-c2ccccc2)[nH]c2ccc(Cl)cc12` has a Ki (Translocator protein) of 3.9 nM and an Activity (C6) of 70%.

Compound `CCCCCN(C)C(=O)C(=O)c1c(-c2ccccc2)[nH]c2ccc(Cl)cc12` has a Ki (Translocator protein) of 3.6 nM and an Activity (C6) of 76%.

In the case of `CCCN(CCC)C(=O)C(=O)c1c(-c2ccccc2)[nH]c2c(Cl)cccc12`, the Ki (Translocator protein) is reported as 14 nM and the Activity (C6) is reported as 0%.

`CCCCN(CC)C(=O)C(=O)c1c(-c2ccccc2)[nH]c2ccc(Cl)cc12` gave a Ki (Translocator protein) of 1.8 nM and an Activity (C6) of 72%.

`CCCCN(C)C(=O)C(=O)c1c(-c2ccc(Cl)cc2)[nH]c2ccc(Cl)cc12` showed a Ki (Translocator protein) of 0.15 nM and an Activity (C6) of 67%.

Work on `CCCCCCN(CCCCCC)C(=O)C(=O)c1c(-c2ccccc2)[nH]c2c(Cl)cccc12` yielded a Ki (Translocator protein) of 2.4 nM and an Activity (C6) of 0%.

In the case of `CCCCN(CCCC)C(=O)C(=O)c1c(-c2ccccc2)[nH]c2c(C)cccc12`, the Ki (Translocator protein) is reported as 6 nM and the Activity (C6) is reported as 71%.

`CCN(Cc1ccccc1)C(=O)C(=O)c1c(-c2ccccc2)[nH]c2ccc(F)cc12` gave a Ki (Translocator protein) of 1.33 nM.

In the case of `CCN(Cc1ccccc1)C(=O)C(=O)c1c(-c2ccc(F)cc2)[nH]c2ccc(Cl)cc12`, the Ki (Translocator protein) is reported as 4.01 nM and the Activity (C6) is reported as 0%.

`CCN(Cc1ccccc1)C(=O)C(=O)c1c(-c2ccccc2)[nH]c2c(Cl)cccc12` was tested, and the Ki (Translocator protein) was 5 nM and the Activity (C6) was 0%.

With `CCCN(CCC)C(=O)C(=O)c1c(-c2ccc(F)cc2)[nH]c2ccc(Cl)cc12` the Ki (Translocator protein) was 2.83 nM and the Activity (C6) was 42%.

In the case of `CCCCN(CCCC)C(=O)C(=O)c1c(-c2ccc(F)cc2)[nH]c2ccc(Cl)cc12`, the Ki (Translocator protein) is reported as 3.05 nM and the Activity (C6) is reported as 37%.

`CCN(Cc1ccccc1)C(=O)C(=O)c1c(-c2ccc(Cl)cc2)[nH]c2ccc(Cl)cc12` gave an Activity (C6) of 171%.

Compound `CCN(Cc1ccccc1)C(=O)C(=O)c1c(-c2ccc(C)cc2)[nH]c2ccccc12` has a Ki (Translocator protein) of 2.64 nM and an Activity (C6) of 86%.

With `CCN(Cc1ccccc1)C(=O)C(=O)c1c(-c2ccccc2)[nH]c2c(C)cccc12` the Ki (Translocator protein) was 2.3 nM and the Activity (C6) was 0%.

With `CCN(Cc1ccccc1)C(=O)C(=O)c1c(-c2ccccc2)[nH]c2ccc(Cl)cc12` the Ki (Translocator protein) was 4.6 nM and the Activity (C6) was 85%.

In the case of `CCCCN(C)C(=O)C(=O)c1c(-c2ccc(Cl)cc2)[nH]c2ccccc12`, the Ki (Translocator protein) is reported as 11 nM.

`CCCCN(CC)C(=O)C(=O)c1c(-c2ccc(Cl)cc2)[nH]c2ccccc12` was tested, and the Ki (Translocator protein) was 3.6 nM and the Activity (C6) was 32%.

Compound `CCN(C)C(=O)C(=O)c1c(-c2ccc(Cl)cc2)[nH]c2ccc(Cl)cc12` has a Ki (Translocator protein) of 9.54 nM and an Activity (C6) of 0%.

Work on `CCCCN(C)C(=O)C(=O)c1c(-c2ccccc2)[nH]c2ccccc12` yielded a Ki (Translocator protein) of 53.3 nM and an Activity (C6) of 32%.

`CCN(Cc1ccccc1)C(=O)C(=O)c1c(-c2ccc(C(F)(F)F)cc2)[nH]c2ccccc12` gave a Ki (Translocator protein) of 1 nM.

With `CCCCN(CCCC)C(=O)C(=O)c1c(-c2ccccc2)[nH]c2c(Cl)cccc12` the Ki (Translocator protein) was 3.4 nM and the Activity (C6) was 0%.

`CCN(Cc1ccccc1)C(=O)C(=O)c1c(-c2ccc(F)cc2)[nH]c2ccccc12` gave a Ki (Translocator protein) of 1.68 nM and an Activity (C6) of 96%.

For `CCN(Cc1ccccc1)C(=O)C(=O)c1c(-c2ccccc2)[nH]c2ccc([N+](=O)[O-])cc12`, the Ki (Translocator protein) was 18.3 nM and the Activity (C6) was 0%.

`CCCN(CCC)C(=O)C(=O)c1c(-c2ccccc2)[nH]c2ccc(F)cc12` showed a Ki (Translocator protein) of 2.67 nM and an Activity (C6) of 66%.

`CCCCN(CCCC)C(=O)C(=O)c1c(-c2ccc(C(F)(F)F)cc2)[nH]c2ccccc12` was tested, and the Ki (Translocator protein) was 1.16 nM and the Activity (C6) was 60%.

For `CCCCCCN(CCCCCC)C(=O)C(=O)c1c(-c2ccc(C(F)(F)F)cc2)[nH]c2ccccc12`, the Ki (Translocator protein) was 1 nM and the Activity (C6) was 85%.

In the case of `CCCCN(CCCC)C(=O)C(=O)c1c(-c2ccc(F)cc2)[nH]c2ccc(F)cc12`, the Ki (Translocator protein) is reported as 4.36 nM and the Activity (C6) is reported as 91%.

Work on `CCCCCCN(CCCCCC)C(=O)C(=O)c1c(-c2ccc([N+](=O)[O-])cc2)[nH]c2ccccc12` yielded a Ki (Translocator protein) of 0.23 nM and an Activity (C6) of 88%.

Work on `CCCCCCN(CCCCCC)C(=O)C(=O)c1c(-c2ccc(F)cc2)[nH]c2ccc(F)cc12` yielded a Ki (Translocator protein) of 0.95 nM and an Activity (C6) of 40%.

`CCCCN(CCCC)C(=O)C(=O)c1c(-c2ccc([N+](=O)[O-])cc2)[nH]c2ccccc12` gave a Ki (Translocator protein) of 0.27 nM and an Activity (C6) of 64%.

In the case of `CCCCCCN(CCCCCC)C(=O)C(=O)c1c(-c2ccccc2)[nH]c2ccc(F)cc12`, the Ki (Translocator protein) is reported as 0.37 nM and the Activity (C6) is reported as 36%.

`CCCN(CCC)C(=O)C(=O)c1c(-c2ccccc2)[nH]c2ccc(OC)cc12` showed a Ki (Translocator protein) of 328 nM and an Activity (C6) of 45%.

With `CCCN(CCC)C(=O)C(=O)c1c(-c2ccccc2)[nH]c2ccc([N+](=O)[O-])cc12` the Ki (Translocator protein) was 20.2 nM and the Activity (C6) was 91%.

`CCCCN(CCCC)C(=O)C(=O)c1c(-c2ccccc2)[nH]c2ccc(OC)cc12` showed a Ki (Translocator protein) of 65.2 nM and an Activity (C6) of 36%.

Work on `CCCCCCN(CCCCCC)C(=O)C(=O)c1c(-c2ccccc2)[nH]c2ccc(OC)cc12` yielded a Ki (Translocator protein) of 35.5 nM and an Activity (C6) of 87%.

`CCN(Cc1ccccc1)C(=O)C(=O)c1c(-c2ccccc2)[nH]c2ccc(OC)cc12` gave a Ki (Translocator protein) of 69.5 nM.

Compound `CCCCCN(C)C(=O)C(=O)c1c(-c2ccc(Cl)cc2)[nH]c2ccccc12` has a Ki (Translocator protein) of 3.4 nM and an Activity (C6) of 65%.

In the case of `CCCN(CCC)C(=O)C(=O)c1c(-c2ccccc2)[nH]c2c(C)cccc12`, the Ki (Translocator protein) is reported as 25 nM and the Activity (C6) is reported as 129%.

In the case of `CCN(C)C(=O)C(=O)c1c(-c2ccccc2)[nH]c2ccccc12`, the Ki (Translocator protein) is reported as 940 nM.

For `CCN(Cc1ccccc1)C(=O)C(=O)c1c(-c2ccc(F)cc2)[nH]c2ccc(F)cc12`, the Ki (Translocator protein) was 1.67 nM.

`CCCCN(CC)C(=O)C(=O)c1c(-c2ccc(Cl)cc2)[nH]c2ccc(Cl)cc12` was tested, and the Ki (Translocator protein) was 0.36 nM and the Activity (C6) was 11%.

With `CCCCCN(C)C(=O)C(=O)c1c(-c2ccccc2)[nH]c2ccccc12` the Ki (Translocator protein) was 12.1 nM and the Activity (C6) was 36%.

`CCN(Cc1ccccc1)C(=O)C(=O)c1c(-c2ccc([N+](=O)[O-])cc2)[nH]c2ccccc12` gave a Ki (Translocator protein) of 0.55 nM and an Activity (C6) of 103%.

`CCCCCCN(CCCCCC)C(=O)C(=O)c1c(-c2ccc(F)cc2)[nH]c2ccc(Cl)cc12` gave an Activity (Rattus norvegicus [1]) of 2, a Ki (Translocator protein) of 7.75 nM and an Activity (Rattus norvegicus [2]) of 9.8. It also gave an Activity (C6) of 135%.

`CCCCCN(C)C(=O)C(=O)c1c(-c2ccc(Cl)cc2)[nH]c2ccc(Cl)cc12` showed a Ki (Translocator protein) of 0.18 nM and an Activity (C6) of 31%.

`CCCN(CCC)C(=O)C(=O)c1c(-c2ccc(F)cc2)[nH]c2ccc(F)cc12` gave a Ki (Translocator protein) of 6.73 nM and an Activity (C6) of 17%.

With `CCCCCCN(CCCCCC)C(=O)C(=O)c1c(-c2ccccc2)[nH]c2ccc([N+](=O)[O-])cc12` the Ki (Translocator protein) was 30.3 nM and the Activity (C6) was 115%.

`CCCCN(CCCC)C(=O)C(=O)c1c(-c2ccccc2)[nH]c2ccc([N+](=O)[O-])cc12` gave a Ki (Translocator protein) of 21.6 nM and an Activity (C6) of 102%.

With `CCCCN(CCCC)C(=O)C(=O)c1c(-c2ccccc2)[nH]c2ccc(F)cc12` the Ki (Translocator protein) was 4 nM and the Activity (C6) was 88%.

`CCCN(CCC)C(=O)C(=O)c1c(-c2ccc([N+](=O)[O-])cc2)[nH]c2ccccc12` gave a Ki (Translocator protein) of 0.95 nM and an Activity (C6) of 70%.

In the case of `CCCN(CCC)C(=O)C(=O)c1c(-c2ccc(C(F)(F)F)cc2)[nH]c2ccccc12`, the Ki (Translocator protein) is reported as 1.69 nM and the Activity (C6) is reported as 66%.

Compound `CCCCN(CC)C(=O)C(=O)c1c(-c2ccccc2)[nH]c2ccccc12` has a Ki (Translocator protein) of 12.6 nM and an Activity (C6) of 43%.

Work on `CCCN(CCC)C(=O)C(=O)c1c(-c2ccccc2)[nH]c2ccc(Cl)cc12` yielded an Activity (C6) of 10%.

`CCCN(CCC)C(=O)C(=O)c1c(-c2ccc(Cl)cc2)[nH]c2ccc(Cl)cc12` gave an Activity (C6) of 49%.

Compound `CCCN(CCC)C(=O)C(=O)c1c(-c2ccccc2)[nH]c2ccccc12` has an Activity (C6) of 8%.

With `CCC(C)N(C)C(=O)c1cc2ccccc2c(-c2ccccc2Cl)n1` (stereo not given) [PK-11195] the Activity (C6) was 48%.

Compound `CN1C(=O)CN=C(c2ccc(Cl)cc2)c2cc(Cl)ccc21` [RO-54864] has an Activity (C6) of 41%.

Reference: ChEMBL document CHEMBL1140064, “Anxiolytic-like effects of N,N-dialkyl-2-phenylindol-3-ylglyoxylamides by modulation of translocator protein promoting neurosteroid biosynthesis” (J Med Chem, 2008)
